Source: PubChem BioAssay (several laboratories)
NF-kB neuron act: raises NF-kB expression in human neuronal cells. NF-kB reporter expression; active compounds read high. fold change at 12.5 µM. actives 1.6% (n = 190,000). AID 1239; in the data active means fold change above about 3.3
STAT1 activator: STAT1 signaling activation; AID 932; actives 2.6% (n = 200,000); activation (% of control), % at 5.5 µM; NIH 3T3 STAT1-luciferase reporter, IFN-gamma, luminescence; 100% = IFN-gamma alone, no compound;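 active means activation above the screen-wide mean activation plus 3 SD, cut at about 130% in these data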;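 further: raw ratio to IFN-gamma control signal so 100% means no change and 0% no light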
STAT3 activator: increases IL-6 driven STAT3 reporter signal; U3A cells, IL-6 STAT3-luciferase reporter, luminescence; 100% = signal with IL-6 EC80 alone; activation (% of control), % at 5.6 µM; actives 0.91% (n = 190,000); AID 871;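 active means activation above the screen-wide mean of compound activation plus 3 SD, cut at about 130% in these data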;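 further: 0% = background luminescence of wells with medium and substrate only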
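Material: STAT1-lacking human U3A cells, STAT3 luciferase reporter | Benchmarks: IL-6-only wells as 100% reference | Probe or stimulus: IL-6 (33 ng/mL) | Timing: Compound 1 h, then IL-6 6 h at 37 °C | Detection: Luminescence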
STAT3 blocker: reduces IL-6 driven STAT3 reporter signal. U3A cells, IL-6 STAT3-luciferase reporter, luminescence; host cell line lacks STAT1. inhibition, % at 5.5 µM. actives 0.89% (n = 190,000). AID 862;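 active means inhibition above the mean inhibition across all screened compounds plus 3 SD, cut at about 44% in these data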;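 further: 0% = DMSO only wells and 100% = 100 µM nifuroxazide control wells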
STAT1 inh: STAT1 signaling inhibition; NIH 3T3 STAT1-luciferase reporter, IFN-gamma, luminescence; inhibition, % at 5.5 µM; actives 0.35% (n = 200,000);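 active means inhibition above a set limit, the mean inhibition across all tested compounds plus 3 SD, cut at about 34% in these data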;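 further: 0% = IFN-gamma with DMSO and 100% = IFN-gamma with 300 µM nifuroxazide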
APP 5'UTR act: activates APP 5'UTR luciferase reporter; SH-SY5Y APP 5'UTR luciferase reporter, luminescence; zero percent = DMSO vehicle wells; actives 1% (n = 190,000); activation, % at 2 µM;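 active means activation above a set limit, based on mean plus 3 SD of controls, cut at about 140% in these data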
* marks the source's active call; other numbers are inactive results; . = no result given. In the library only some 4.9% were active in any assay of this set; here they are far more common.

SMILES | NF-kB neuron act | STAT1 activator | STAT3 activator | STAT3 blocker | STAT1 inh | APP 5'UTR act
O=C(NC(=S)Nc1ccc2c(c1)OCO2)c1ccccc1 | 7.3* | 146* | 96 | 15 | -51 | 170*
CCOc1ccc2nc(NC(=O)c3cccnc3)sc2c1 | 2.5 | 132* | 106 | -2 | -37 | 111
COc1ccccc1C1CC(=O)NC(C)=C1C(=O)OC(C)C (configuration not stated) | 1 | 104 | 91 | 12 | -5 | 18
CN(C)c1ccc(NC(=O)CCn2c(=S)oc3ccccc32)cc1 | 1.2 | 134* | 102 | 3 | -33 | 106
Cc1nn(-c2ccccc2)c(C)c1/C=N/NC(=O)c1cccs1 | 1.3 | 140* | 92 | 10 | -44 | 50
Cc1ccc(S(=O)(=O)N2CCCCC2)cc1NC(=O)Cn1c(=O)cnc2ccccc21 | 1.2 | 97 | 84 | 26 | 2 | 12
COc1cc(CNc2ccc(N3CCCC3)cc2)ccc1OCc1ccccc1 | 1.1 | 121 | 134* | -31 | -24 | 84
Cc1ccc(Cl)c2c1NC(=O)C2(O)CC(=O)c1ccccc1O (configuration not stated) | 1 | 96 | 133* | -34 | 5 | -2
COc1ccc(-c2cn3cc(C)ccc3n2)cc1F | 2.4 | 40 | 26 | 87* | 63* | 147*
O=C(NNC(=O)[C@@H]1CCCC[C@@H]1C(=O)O)c1cccs1 | 1.5 | 114 | 102 | -2 | -15 | 33
C/C(=N\NC(=O)C1(C)CC1(Br)Br)c1ccc(NC(=O)C2CCC2)cc1 (configuration not stated) | 1 | 97 | 110 | -8 | 3 | -10
CC1(C)CC(=O)c2cnc(N3CCc4ccccc4C3)nc2C1 | 1.8 | 133* | 102 | 2 | -36 | -4
CC(C)C[C@H](NC(=O)c1nc[nH]c1C(=O)NCc1ccccc1)C(=O)OCc1ccccc1 | 0.74 | 99 | . | . | 3 | 8
O=C1OC2(CCCCC2)OC(=O)C1=CNc1ccc2c(c1)OCO2 | 1.4 | 114 | 104 | 7 | -15 | 1
COc1cc(OC)cc(-c2cc(NC(C)=O)n[nH]2)c1 | 1.4 | 99 | 102 | -2 | 2 | 0
O=C(Nc1ccc(NC(=O)c2ccco2)nc1)c1cccnc1 | 2.4 | 134* | 84 | 22 | -37 | 79
Cc1sc(NC(=O)c2cccs2)c(C(N)=O)c1C | 2.3 | 140* | 116 | -15 | -44 | 56
CC(C)(C)C1CCc2c(C(=O)NNC(=O)CCCC(=O)O)csc2C1 (configuration not stated) | 0.91 | 100 | 106 | -6 | -1 | 10
Fc1cccc(Cl)c1Cn1nnc(-c2ccc3c(c2)OCO3)n1 | 3.6* | 119 | 102 | 1 | -21 | 68
CCC1(C(=O)OC)NC(c2ccco2)C2C(=O)N(c3ccc(F)cc3)C(=O)C21 (configuration not stated) | 1.2 | 97 | 103 | 4 | 1 | 17
CCOC(=O)c1cc(-c2ccc(OC)cc2)nn1-c1ccc(C(=O)O)cc1 | 1 | 97 | 101 | 1 | 4 | -13
CCCOc1ccc(-c2cc(C(F)(F)F)c(C#N)c(SCC(=O)O)n2)cc1 | 1.4 | 102 | 105 | -1 | -4 | -10
CC12CCCCN1CCCc1c2[nH]c2ccccc12 (configuration not stated) | 0.91 | 105 | 136* | -36 | -5 | -4
CCCCC(=O)Nc1nc2ccc(C(=O)OC)cc2s1 | 2.5 | 129* | 96 | 9 | -31 | 79
O=C1C2CC=CCC2C(=O)N1c1ccc(NCCc2ccc(O)cc2)c([N+](=O)[O-])c1 (configuration not stated) | 1.2 | 95 | 91 | 14 | 6 | 29
SMILES | NF-kB neuron act | STAT1 activator | STAT3 activator | STAT3 blocker | STAT1 inh | APP 5'UTR act
Cc1ccc(NC(=O)/C=C/c2ccco2)nc1 | 0.89 | 147* | 111 | -13 | -54 | -89
Clc1ccc(CSc2nc3ccncc3[nH]2)cc1 | 7.5* | 53 | 37 | 81* | 52* | 147*
CN(C)c1ccc(/C=C/c2nc3ccccc3s2)cc1 | 0.6 | 17 | 14 | 108* | 91* | 14
COc1ccc(NC(=S)Nc2cc(C)ccn2)c(OC)c1 | 2.4 | 145* | 141* | -44 | -50 | .
Cc1ccc(CC2CC(=O)N(c3nc4ccccc4s3)C2=O)cc1 (configuration not stated) | 1.2 | 105 | 97 | 10 | -7 | 15
O=c1sc2ccccc2n1CCOc1ccccc1 | 2.6 | 142* | 108 | -4 | -46 | 76
